Data on two molecules can be found in ChEMBL document CHEMBL1154886, “DNA-damaging, mutagenic, and clastogenic activities of gentiopicroside isolated from Cephalaria kotschyi roots” (J Nat Prod, 2010).

The nature of data set [1]: Mutagenic activity in Salmonella typhimurium TA97a assessed as increase in number of revertants at 0.002 ug/plate by Ames test absence of S9 fraction (Rvb=146+/- 8). To be noted: salmonella enterica subsp. enterica serovar typhimurium. It counts as toxicity. In short, it runs like this:
(§1)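 Microsuspension Ames test, with and without rat liver S9 mix. The S9 is from male Sprague-Dawley rats given Aroclor 1254 (26 mg/mL protein); the final mix is 4% S9, 10 mM G6P and 8 mM NADP. Triplicate plates are incubated 48 h at 37 °C and colonies counted automatically. Values are mean ± SD revertants per plate, tested against spontaneous revertants (Rvb) by Dunnett test.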
(In general: The Ames test detects mutagens through reverse mutation in bacteria.)

Data set [2] can be described thus: Mutagenic activity in Salmonella Typhimurium TA98 assessed as increase in number of revertants at 80 ug/plate by Ames test presence of S9 fraction (Rvb=34+/- 4). The data set is classed as toxicity. To be noted: salmonella enterica subsp. enterica serovar typhimurium. In short, it runs like this: as §1
Data set [3] is described as follows: Mutagenic activity in Salmonella Typhimurium TA97a assessed as increase in number of revertants at 100 ug/plate by Ames test absence of S9 fraction (Rvb=146+/- 8). The settings on record: salmonella enterica subsp. enterica serovar typhimurium. It counts as toxicity. In short, it runs like this: as §1
Data set [4] is described as follows: Mutagenic activity in Salmonella Typhimurium TA100 assessed as increase in number of revertants at 80 ug/plate by Ames test presence of S9 fraction (Rvb=124+/-13). It counts as toxicity. The settings on record: salmonella enterica subsp. enterica serovar typhimurium. In short, it runs like this:
as §1

The nature of data set [5]: Mutagenic activity in Salmonella Typhimurium TA98 assessed as increase in number of revertants at 100 ug/plate by Ames test presence of S9 fraction (Rvb=34+/- 4). The data set is classed as toxicity. To be noted: salmonella enterica subsp. enterica serovar typhimurium. In short, it runs like this: as §1
The nature of data set [6]: Cytotoxicity activity against CHO cells assessed as cell viability after 2 hrs by WST1 test. The data set is classed as cell-based, Cricetulus griseus. To be noted: chinese hamster, read-out: Activity. In short, it runs like this: (§2)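 CHO-K1 cells in McCoy's 5A with 10% fetal calf serum are seeded and incubated overnight at 37 °C, 5% CO2. A range of compound concentrations is added in triplicate cultures (final DMSO below 0.2%) for 2 or 24 h. Cells are washed three times in PBS, then given 10% WST1 in medium for 30 min. Viability is read as absorbance at 450 nm.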
Background: Tetrazolium dyes change colour on reduction, which living cells bring about.

A short description of data set [7]: Mutagenic activity in Salmonella Typhimurium TA97a assessed as increase in number of revertants at 40 ug/plate by Ames test presence of S9 fraction (Rvb=154+/-18). To be noted: salmonella enterica subsp. enterica serovar typhimurium. The data set is classed as toxicity. In short, it runs like this:
as §1

For a further data set, the system named is CHO. Put plainly: Cytotoxicity activity against CHO cells assessed as cell viability after 24 hrs by WST1 test. To be noted: chinese hamster. It counts as cell-based, Cricetulus griseus. In short, it runs like this: as §2
Data set [8] in a line: Mutagenic activity in Salmonella typhimurium TA102 assessed as increase in number of revertants at 80 ug/plate by Ames test presence of S9 fraction (Rvb=369+/-34). It counts as toxicity. To be noted: salmonella enterica subsp. enterica serovar typhimurium. In short, it runs like this:
as §1

Data set [9] in a line: Mutagenic activity in Salmonella Typhimurium TA97a assessed as increase in number of revertants at 100 ug/plate by Ames test presence of S9 fraction (Rvb=154+/-18). It counts as toxicity. To be noted: salmonella enterica subsp. enterica serovar typhimurium. In short, it runs like this: as §1
Data set [10] is described as follows: Mutagenic activity in Salmonella Typhimurium TA97a assessed as increase in number of revertants at 40 ug/plate by Ames test absence of S9 fraction (Rvb=146+/- 8). To be noted: salmonella enterica subsp. enterica serovar typhimurium. It counts as toxicity. In short, it runs like this:
as §1

Data set [11] can be described thus: Mutagenic activity in Salmonella Typhimurium TA100 assessed as increase in number of revertants at 40 ug/plate by Ames test absence of S9 fraction (Rvb=108+/-5). To be noted: salmonella enterica subsp. enterica serovar typhimurium. The data set is classed as toxicity. In short, it runs like this: as §1
The nature of data set [12]: Mutagenic activity in Salmonella Typhimurium TA102 assessed as increase in number of revertants at 100 ug/plate by Ames test presence of S9 fraction (Rvb=369+/-34). The data set is classed as toxicity. To be noted: salmonella enterica subsp. enterica serovar typhimurium. In short, it runs like this: as §1
Data set [13] in a line: Mutagenic activity in Salmonella typhimurium TA98 assessed as increase in number of revertants at 40 ug/plate by Ames test absence of S9 fraction (Rvb=22+/- 4). It counts as toxicity. To be noted: salmonella enterica subsp. enterica serovar typhimurium. In short, it runs like this: as §1
A short description of data set [14]: Mutagenic activity in Salmonella Typhimurium TA102 assessed as increase in number of revertants at 100 ug/plate by Ames test absence of S9 fraction (Rvb=290+/-10). The data set is classed as toxicity. The settings on record: salmonella enterica subsp. enterica serovar typhimurium. In short, it runs like this:
as §1

Data set [15] can be described thus: Mutagenic activity in Salmonella Typhimurium TA100 assessed as increase in number of revertants at 100 ug/plate by Ames test absence of S9 fraction (Rvb=108+/-5). The settings on record: salmonella enterica subsp. enterica serovar typhimurium.
Data set [16] is described as follows: Mutagenic activity in Salmonella typhimurium TA98 assessed as increase in number of revertants at 60 ug/plate by Ames test absence of S9 fraction (Rvb=22+/- 4). The data set is classed as toxicity. To be noted: salmonella enterica subsp. enterica serovar typhimurium. In short, it runs like this:
as §1

Data set [17] in a line: Mutagenic activity in Salmonella typhimurium TA98 assessed as increase in number of revertants at 60 ug/plate by Ames test presence of S9 fraction (Rvb=34+/- 4). It counts as toxicity. The settings on record: salmonella enterica subsp. enterica serovar typhimurium. In short, it runs like this: as §1
The nature of data set [18]: Mutagenic activity in Salmonella Typhimurium TA98 assessed as increase in number of revertants at 100 ug/plate by Ames test absence of S9 fraction (Rvb=22+/- 4). The data set is classed as toxicity. To be noted: salmonella enterica subsp. enterica serovar typhimurium. In short, it runs like this:
as §1

The nature of data set [19]: Mutagenic activity in Salmonella Typhimurium TA102 assessed as increase in number of revertants at 60 ug/plate by Ames test presence of S9 fraction (Rvb=369+/-34). The settings on record: salmonella enterica subsp. enterica serovar typhimurium. The data set is classed as toxicity. In short, it runs like this: as §1
Data set [20] in a line: Mutagenic activity in Salmonella typhimurium TA100 assessed as increase in number of revertants at 80 ug/plate by Ames test absence of S9 fraction (Rvb=108+/-5). It counts as toxicity. To be noted: salmonella enterica subsp. enterica serovar typhimurium. In short, it runs like this: as §1
A short description of data set [21]: Mutagenic activity in Salmonella typhimurium TA100 assessed as increase in number of revertants at 100 ug/plate by Ames test presence of S9 fraction (Rvb=124+/-13). It counts as toxicity. The settings on record: salmonella enterica subsp. enterica serovar typhimurium. In short, it runs like this: as §1
The nature of data set [22]: Mutagenic activity in Salmonella typhimurium TA97a assessed as increase in number of revertants at 60 ug/plate by Ames test absence of S9 fraction (Rvb=146+/- 8). It counts as toxicity. To be noted: salmonella enterica subsp. enterica serovar typhimurium. In short, it runs like this:
as §1

Data set [23] is described as follows: Mutagenic activity in Salmonella typhimurium TA100 assessed as increase in number of revertants at 40 ug/plate by Ames test presence of S9 fraction (Rvb=124+/-13). The settings on record: salmonella enterica subsp. enterica serovar typhimurium. The data set is classed as toxicity. In short, it runs like this: as §1
Data set [24] in a line: Mutagenic activity in Salmonella Typhimurium TA102 assessed as increase in number of revertants at 40 ug/plate by Ames test absence of S9 fraction (Rvb=290+/-10). The settings on record: salmonella enterica subsp. enterica serovar typhimurium. The data set is classed as toxicity. In short, it runs like this: as §1
Data set [25] can be described thus: Mutagenic activity in Salmonella Typhimurium TA100 assessed as increase in number of revertants at 60 ug/plate by Ames test presence of S9 fraction (Rvb=124+/-13). It counts as toxicity. The settings on record: salmonella enterica subsp. enterica serovar typhimurium. In short, it runs like this: as §1
Data set [26] is described as follows: Mutagenic activity in Salmonella Typhimurium TA102 assessed as increase in number of revertants at 60 ug/plate by Ames test absence of S9 fraction (Rvb=290+/-10). To be noted: salmonella enterica subsp. enterica serovar typhimurium. The data set is classed as toxicity. In short, it runs like this:
as §1

The nature of data set [27]: Mutagenic activity in Salmonella typhimurium TA97a assessed as increase in number of revertants at 60 ug/plate by Ames test presence of S9 fraction (Rvb=154+/-18). To be noted: salmonella enterica subsp. enterica serovar typhimurium. It counts as toxicity. In short, it runs like this: as §1
The nature of data set [28]: Mutagenic activity in Salmonella Typhimurium TA97a assessed as increase in number of revertants at 80 ug/plate by Ames test absence of S9 fraction (Rvb=146+/- 8). To be noted: salmonella enterica subsp. enterica serovar typhimurium. It counts as toxicity. In short, it runs like this:
as §1

The nature of data set [29]: Mutagenic activity in Salmonella typhimurium TA100 assessed as increase in number of revertants at 60 ug/plate by Ames test absence of S9 fraction (Rvb=108+/-5). It counts as toxicity. To be noted: salmonella enterica subsp. enterica serovar typhimurium. In short, it runs like this:
as §1

Data set [30] in a line: Mutagenic activity in Salmonella typhimurium TA98 assessed as increase in number of revertants at 40 ug/plate by Ames test presence of S9 fraction (Rvb=34+/- 4). To be noted: salmonella enterica subsp. enterica serovar typhimurium. The data set is classed as toxicity. In short, it runs like this:
as §1

A short description of data set [31]: Mutagenic activity in Salmonella Typhimurium TA102 assessed as increase in number of revertants at 80 ug/plate by Ames test absence of S9 fraction (Rvb=290+/-10). To be noted: salmonella enterica subsp. enterica serovar typhimurium. The data set is classed as toxicity. In short, it runs like this: as §1
Data set [32] can be described thus: Mutagenic activity in Salmonella Typhimurium TA102 assessed as increase in number of revertants at 40 ug/plate by Ames test presence of S9 fraction (Rvb=369+/-34). It counts as toxicity. To be noted: salmonella enterica subsp. enterica serovar typhimurium. In short, it runs like this: as §1
Data set [33] can be described thus: Mutagenic activity in Salmonella typhimurium TA97a assessed as increase in number of revertants at 80 ug/plate by Ames test presence of S9 fraction (Rvb=154+/-18). It counts as toxicity. To be noted: salmonella enterica subsp. enterica serovar typhimurium. In short, it runs like this: as §1
A short description of data set [34]: Mutagenic activity in Salmonella Typhimurium TA98 assessed as increase in number of revertants at 80 ug/plate by Ames test absence of S9 fraction (Rvb=22+/- 4). The settings on record: salmonella enterica subsp. enterica serovar typhimurium. The data set is classed as toxicity. In short, it runs like this: as §1

Take `COc1ccc2nc3cc(Cl)ccc3c(NCCCNCCCl)c2c1`: the Activity in data set [1] was 1287.
Regarding `C=C[C@@H]1C2=CCOC(=O)C2=CO[C@H]1O[C@@H]1O[C@H](CO)[C@@H](O)[C@H](O)[C@H]1O` [GENTIOPICROSIDE], the Activity in data set [2] was 28; in data set [3] it was 180; in [4], 140; in data set [5], 31; in data set [7], 274; in the data set on CHO, “Non-toxic”. Further, the Activity in data set [8] was 413; in data set [9] it was 173; in data set [10] it was 188; in [11] it was 117; in data set [12], 385; in data set [13], 19. Further, the Activity in data set [14] was 392; in data set [15], 136; in [16] it was 22; in data set [17], 29; in [18], 26; in [19] it was 385. For the same molecule, the Activity in data set [20] is given as 138; in [21], 138; in [22], 174; in [23] it was 119; in data set [24], 368; in [25], 116. The Activity worked out at 378 in data set [26]; 186 in data set [27]; 180 in [28]; 135 in data set [29]; 32 in data set [30]; 395 in [31]. Also, the Activity in data set [32] was found to be 376; in data set [33], 178; in data set [34], 26. The viability at 2 h in data set [6] turned out to be 95%.
